The results in this text go back to ChEMBL document CHEMBL3865838, “Ceylonamides A-F, Nitrogenous Spongian Diterpenes That Inhibit RANKL-Induced Osteoclastogenesis, from the Marine Sponge Spongia ceylonensis” (J Nat Prod, 2016).

Activity calls are given as the source filed them. The rule behind the calls is not given here.

A short description of data set [1]: Inhibition of RANKL-stimulated osteoclastogenesis in mouse RAW264 cells assessed as reduction in TRAP activity after 4 days in presence of RANKL. The class given is functional, cell-based. Put shortly:
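Murine RAW264 cells differentiated with RANKL (50 ng/mL) for 4 days, with or without compound at a range of concentrations. TRAP activity was read as absorbance at 405 nm, and the IC50 was taken from inhibition of RANKL-induced TRAP up-regulation. Cytotoxicity toward RAW264 cells was also checked.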

A short description of data set [2]: Cytotoxicity against mouse RAW264 cells assessed as cell survival at 5 uM relative to control. The class given is toxicity. The note with it: read-out: Survival.
Data set [3] has as its system RAW264. In words: Inhibition of RANKL-stimulated osteoclastogenesis in mouse RAW264 cells assessed reduction in TRAP-positive multinucleated cells at 10 uM after 4 days in presence of RANKL by TRAP-staining based microscopic analysis. It is filed as functional, cell-based. In outline: (§1)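 RAW264 cells were treated with RANKL (50 ng/mL) plus compound at 10 or 20 μM, or without compound, for 4 days. They were then stained with TRAP-staining solution, which stains positive cells red. TRAP-positive multinuclear cells (≥3 nuclei) were counted by microscopy.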

For data set [4], the system named is RAW264. Put plainly: Inhibition of RANKL-stimulated osteoclastogenesis in mouse RAW264 cells assessed reduction in TRAP-positive multinucleated cells at 20 uM after 4 days in presence of RANKL by TRAP-staining based microscopic analysis. It is filed as functional, cell-based. In outline: as §1

As to `C[C@]12C[C@@H](O)C(=O)[C@](C)(CO)[C@@H]1CC[C@@]1(C)c3cocc3CC[C@H]21` [ISOSPONGIADIOL], in data set [1], the IC50 (as a rule, the concentration at which inhibition is half-maximal) is > 50 µM. The viability at 5 µM in data set [2] turned out to be 96%.

`C[C@]12CCC[C@](C)(C(=O)O)[C@@H]1CC[C@@]1(C)C3=C(CC[C@H]21)CNC3=O`: the IC50 in data set [1] is > 50 µM. The viability at 5 µM in data set [2] amounted to 100%.

Regarding `C[C@]12CCC[C@](C)(C(=O)O)[C@@H]1CC[C@@]1(C)C3=C(CC[C@H]21)CN(CCc1ccccc1)C3=O`, the IC50 in data set [1] is > 50 µM. In addition, the viability at 5 µM in data set [2] amounted to 97%.

Turning to `C[C@]12CCC[C@](C)(C(=O)O)[C@@H]1CC[C@@]1(C)c3cocc3CC[C@H]21`, the IC50 in data set [1] is > 50 µM. Moreover, the viability at 5 µM in data set [2] was found to be 100%.

As for `C[C@]12CCC[C@](C)(C(=O)O)[C@@H]1CC[C@@]1(C)C3=C(CC[C@H]21)C(=O)N(CCc1ccccc1)C3`, the IC50 in data set [1] turned out to be 13 µM. In data set [2], the viability at 5 µM is 100%. Moreover, in the data set on RAW264 [3], the inhibition entry was “Active”.

For `CC(C)CCN1CC2=C(C1=O)[C@]1(C)CC[C@@H]3[C@](C)(CCC[C@]3(C)C(=O)O)[C@H]1CC2`, the IC50 in data set [1] is > 50 µM. For the same compound, the viability at 5 µM in data set [2] came to 100%.

On to `C[C@]12CC(=O)[C@@H](O)[C@](C)(CO)[C@@H]1CC[C@@]1(C)c3cocc3CC[C@H]21` [SPONGIADIOL], for which the IC50 in data set [1] was > 50 µM. Also, the viability at 5 µM in data set [2] was found to be 97%.

Turning to `CO[C@H]1O[C@@H](OC)C2=C1CC[C@@H]1[C@@]3(C)CCC[C@](C)(C(=O)O)[C@@H]3CC[C@@]21C`, the IC50 in data set [1] was > 50 µM. The viability at 5 µM in data set [2] worked out at 98%.

In the case of `CC(C)CN1CC2=C(CC[C@@H]3[C@@]4(C)CCC[C@](C)(C(=O)O)[C@@H]4CC[C@@]23C)C1=O`, the IC50 in data set [1] is > 50 µM. Moreover, the viability at 5 µM in data set [2] turned out to be 100%.

In the case of `CC(C)CN1CC2=C(C1=O)[C@]1(C)CC[C@@H]3[C@](C)(CCC[C@]3(C)C(=O)O)[C@H]1CC2`, the IC50 in data set [1] is > 50 µM. Further, the viability at 5 µM in data set [2] amounted to 100%.

As for `CC(C)CCN1CC2=C(CC[C@@H]3[C@@]4(C)CCC[C@](C)(C(=O)O)[C@@H]4CC[C@@]23C)C1=O`, the IC50 in data set [1] was determined as 18 µM. Moreover, in data set [2], the viability at 5 µM is 87%. For the same compound, the inhibition result with RAW264 [4] is “Active”.
